Bioassay records deposited in PubChem by Broad Institute.
This is a sample that favours compounds with a hit; in the whole collection about 2.6% have one here.
SR-BI DiI inh: inhibitors of mouse SR-BI mediated HDL lipid uptake. inhibition, % at 12.5 µM. ldlA[mSR-BI] CHO cells, DiI-HDL uptake fluorescence, 3 h. Q61009. 320,000 tested, 0.96% active;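 active = mean replicate inhibition of at least 70% and a set share of replicates each scoring 70 or more; inconclusive = meets just one of the two criteria; inactive = fails both criteria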
Target sequence (Q61009 whole entry, looked up): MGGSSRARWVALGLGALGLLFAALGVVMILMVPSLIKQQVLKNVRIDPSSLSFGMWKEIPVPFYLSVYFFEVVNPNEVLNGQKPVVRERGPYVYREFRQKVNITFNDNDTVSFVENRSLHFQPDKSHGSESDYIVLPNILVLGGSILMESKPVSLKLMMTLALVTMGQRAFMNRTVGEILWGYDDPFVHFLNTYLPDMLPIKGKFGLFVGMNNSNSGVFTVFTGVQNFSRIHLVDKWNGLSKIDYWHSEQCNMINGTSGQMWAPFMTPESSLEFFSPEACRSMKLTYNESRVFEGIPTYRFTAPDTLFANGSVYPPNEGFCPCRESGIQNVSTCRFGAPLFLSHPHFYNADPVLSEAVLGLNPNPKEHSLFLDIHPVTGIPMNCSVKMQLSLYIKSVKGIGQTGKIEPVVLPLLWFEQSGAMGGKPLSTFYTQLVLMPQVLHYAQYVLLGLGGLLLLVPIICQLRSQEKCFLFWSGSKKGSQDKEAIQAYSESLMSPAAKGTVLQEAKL
dFosB act: enhances mouse delta FosB homodimer DNA binding; P13346; purified delta FosB, TAMRA-CDK5 oligo fluorescence polarization; percent of positive-control signal above neutral wells; activation, % at 25 µM; 340,000 tested, 0.99% active; AID 493131;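 active = mean activation above about 17%, with every replicate also reaching it, limit read from the data, passing the limit was not always enough; inconclusive = only one of the two conditions met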
Xi reactivation: X-chromosome reactivation activator; XiGFP mouse fibroblasts, % GFP-positive cells imaging, 3 d; cells co-treated with 5-aza-dC sensitizer; scaled so ellipticine positive control = 100%; activation, % at 7.58 µM; AID 743238; 360,000 tested, 0.055% active;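 active = mean normalized replicate activation at least 10% and every replicate at or above 10%; inconclusive = only one of the two criteria met; inactive = mean below 10% and not all replicates reach 10%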
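Assay system – SV40-immortalized XiGFP fibroblast cells, line 68-5-11 · Buffer or medium – DMEM supplemented with 5-aza-dC as sensitizing agent · Dosing – one concentration, pinned · Benchmarks – positive control ellipticine, 6 µM final · Times – 3 days compound exposure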
SR-BI DiI-HDL act: activators of SR-BI mediated HDL lipid uptake; activation, % at 12.5 µM; 320,000 tested, 0.096% active; CHO ldlA[mSR-BI] cells, DiI-HDL uptake fluorescence, 3 h; 100 = double the neutral-control signal;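 active = mean replicate activation of at least 60% and every replicate at or above 60%; inconclusive = mean or all-replicate condition met, but not both; inactive = mean below 60% and not all replicates reaching 60%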
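Assay system: CHO ldlA[mSR-BI] cells, LDL receptor-null, SR-BI overexpressing; medium: Ham's F12 with 0.5% BSA, HEPES 25 mM, pH 7.4; also added: DiI-HDL 10 µg/mL; timing: 3 h uptake period with compound, 37 °C; signal: DiI fluorescence, bottom read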
Ecoli rRNA inh: inhibitors of bacterial rRNA selective over humanized ribosomes; E. coli WT GFP vs humanized-ribosome RFP mutants, fluorescence, 24 h; active compounds read low; DMSO median 0, no signal -100; GFP signal change (wild-type ribosome), % (no concentration beside the values); 350,000 tested, 1.6% active; AID 720706;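 active = significant combined selectivity score with lowered wild-type GFP, culture density cut under 30%, mutant RFP and density less affected; inactive = any of these conditions unmet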
PvdQ inh: blocks Pseudomonas aeruginosa PvdQ acylase activity; purified PvdQ acylase, fluorescence plate reader; 340,000 tested, 0.063% active; inhibition, % at 10 µM; in the data active = inhibition above about 30%, passing the limit was not always enough; inconclusive = no clear call, values can overlap the other calls
Large screens that a line does not name were inactive.

NS(=O)(=O)c1cc(C(=O)OCC(=O)Nc2ccc(Cl)cc2[N+](=O)[O-])ccc1Cl	none
CCCNC(=O)N1CCC2(CC1)CN(C(=O)CCC)[C@@H](CO)c1[nH]c3cc(OC)ccc3c12	none (no result: SR-BI DiI inh, dFosB act, SR-BI DiI-HDL act, PvdQ inh)
Clc1ccccc1-c1nnc2sc(CCc3ccccc3)nn12	Ecoli rRNA inh -19 (no result: Xi reactivation)
Cc1ccc(C2(C)NC(=O)N(CCOc3ccccc3)C2=O)cc1 (stereo unspecified)	Ecoli rRNA inh -33 (no result: Xi reactivation)
Cc1ccc(Cn2c(=O)c3c(nc4n3CCN4Cc3ccco3)n(C)c2=O)cc1	none (no result: Xi reactivation, Ecoli rRNA inh)
CC(=O)c1ccc(Nc2nc(N3CCOCC3)nc(N3CCOCC3)n2)cc1	none
COc1cc(C(=O)Nc2ccc(-c3nc4cc(C)ccc4o3)c(O)c2)cc(OC)c1OC	dFosB act 27 (no result: Xi reactivation, Ecoli rRNA inh)
O=C(C(=O)N1CCN(C(=O)c2ccco2)CC1)c1c[nH]c2ccccc12	none
O=C(/C=C/c1ccc(Br)cc1)c1ccc(NC2=NCCCS2)cc1	dFosB act 20
CNC(=S)c1cc(C(C)(C)C)c(O)c(C(C)(C)C)c1	Ecoli rRNA inh -21 (no result: SR-BI DiI inh, SR-BI DiI-HDL act)
COc1ccc(NC(C)C(=O)Nc2ccc(C#N)cc2)cc1Cl (stereo unspecified)	none (no result: Xi reactivation, Ecoli rRNA inh)
O=C(NNc1c2ccccc2nc2ccccc12)c1ccc(O)cc1	none
CC(C)(C)c1ccc(OCCC(=O)OCC(=O)NCc2ccccc2)cc1	Ecoli rRNA inh -34
COc1ccccc1NC(=O)Nc1nc(CC(=O)Nc2cccc(F)c2)cs1	none
CN(C)CCN(C(=O)c1ccc(S(=O)(=O)N(C)c2ccccc2)cc1)c1nc2cc3c(cc2s1)OCCO3	dFosB act 47, Xi reactivation inconclusive
C[C@@H]1CCCCO[C@@H](CN(C)Cc2ccc(C(F)(F)F)cc2)[C@@H](C)CN([C@@H](C)CO)C(=O)c2cc(NS(=O)(=O)c3cccs3)ccc2O1	none (no result: SR-BI DiI inh, dFosB act, SR-BI DiI-HDL act, PvdQ inh)
COC(=O)c1ccccc1C(=O)N1CCOCCOCCOCC1	none
Cc1ccc(Nc2nc(NCC3CCCO3)nc(N)c2[N+](=O)[O-])cc1 (stereo unspecified)	none (no result: Ecoli rRNA inh)
Oc1ccc(C[C@H]2CNC(=S)N2CC2CCCN2C[C@H](Cc2ccc(O)cc2)N2C[C@H](Cc3ccc(O)cc3)N(CC3CCCCC3)C2=S)cc1 (stereo partly specified)	SR-BI DiI-HDL act 183
Cc1ccc2nc(-c3ccc(NC(=S)NCC(C)(C)CN(C)C)cc3)sc2c1	Ecoli rRNA inh -36 (no result: SR-BI DiI inh, SR-BI DiI-HDL act)
COc1cccc(/C=N/N2CCN(C3c4ccccc4-c4ccccc43)CC2)c1O	SR-BI DiI inh 72
CN1CCN(C(=O)C2CC(=O)N(c3ccc(F)c(Cl)c3)C2)CC1 (stereo unspecified)	none
COc1ccc(-c2c3c(nc4sc(C(=O)Nc5cc(C)on5)c(N)c24)CCC3)cc1	none (no result: Xi reactivation, Ecoli rRNA inh)
COc1ccc(O)c(C(=O)c2coc(=N)c(C(=O)Nc3ccc(SC(F)F)cc3)c2)c1	SR-BI DiI inh 76
COc1ccccc1NCC(=O)NNC(C)C(=O)Nc1cccc(Cl)c1 (stereo unspecified)	Ecoli rRNA inh -32
Cc1ccc2nc(-c3ccc(NS(=O)(=O)c4ccc(F)cc4)cc3)sc2c1	PvdQ inh 30 (no result: Ecoli rRNA inh)
O=C(Nc1ccc2oc(-c3ccccc3Cl)nc2c1)c1cncc(Br)c1	dFosB act 64 (no result: Xi reactivation, Ecoli rRNA inh)
Cc1cc(NC(=O)c2ccc3nc(-c4ccccc4)c(-c4ccccc4)nc3c2)no1	SR-BI DiI inh 80.2 (no result: Xi reactivation, Ecoli rRNA inh)
O=C(N/N=C/c1ccc([N+](=O)[O-])cc1)c1cccs1	none (no result: SR-BI DiI inh, dFosB act, SR-BI DiI-HDL act, PvdQ inh)
CC(C)C#Cc1ccc2c(c1)O[C@H](CN(C)Cc1ccccn1)[C@@H](C)CN([C@@H](C)CO)S2(=O)=O	none (no result: SR-BI DiI inh, dFosB act, SR-BI DiI-HDL act, PvdQ inh)
O=C(N/N=C/c1ccccn1)c1cc(-c2ccc(Cl)cc2)nc2ccccc12	SR-BI DiI inh 107
COc1ccc(NC(=O)c2ccc(CN3CCN(c4ccccc4)CC3)cc2)cc1OC	SR-BI DiI inh 76.1 (no result: Xi reactivation, Ecoli rRNA inh)
CC[N+](CC)(CC#Cc1ccccc1)CC(=O)c1ccc(Cl)cc1	Ecoli rRNA inh -23
CCN(C(=O)COC(=O)c1ccc(C=O)cc1)c1c(N)n(Cc2ccccc2)c(=O)[nH]c1=O	none
COc1ccc(CNC(=O)CN2CCN(S(=O)(=O)c3c(C)c(C)cc(C)c3C)CC2)cc1OC	none
CC(=O)Nc1ccc(C=NNc2nnc(NN=Cc3ccc(NC(C)=O)cc3)c3ccccc23)cc1	Ecoli rRNA inh -16
Nc1ncnc2c1ncn2[C@@H]1O[C@H](CNCc2ccc(OCc3ccccc3)cc2)[C@@H](O)[C@H]1O	none
COc1cc(-c2nc(-c3ccc(NC(=O)c4ccc(Br)o4)cc3)no2)cc(OC)c1OC	dFosB act 49 (no result: Xi reactivation, Ecoli rRNA inh)
C#CCOc1ccc(/C=N/O)cc1Cl	SR-BI DiI-HDL act 84
CCOc1ccc(S(=O)(=O)Nc2ccc(S(=O)(=O)N3CCCCC3)cc2)cc1	none (no result: Xi reactivation)
Cc1ccc(S(=O)(=O)N2[C@@H](c3ccccc3F)C(C(=O)O)=CC[C@H]2c2ccc3c(c2)OCO3)cc1	Ecoli rRNA inh -21
COc1cc(NC(=O)c2cccc3c2C(=O)N(C2CCCCC2)C3)cc(OC)c1OC	Ecoli rRNA inh -40.9
CCCOc1ccc(C(=O)Nc2ccc3c(c2)OCO3)cc1	none
C#Cc1cccc(C(=O)N2CCCC(Nc3cccc(F)c3)C2)c1 (stereo unspecified)	Ecoli rRNA inh -33
Cc1ccc(NC(=O)N2CCC(C(=O)NCCC3=CCCCC3)CC2)cc1	none (no result: Xi reactivation, Ecoli rRNA inh)
O=C(c1ccccc1)c1ccc(OCCOCCN2CCN(Cc3ccccc3)CC2)cc1	Ecoli rRNA inh -36
Cn1cc(C2=C(c3ccc(Cl)cc3Cl)C(=O)NC2=O)c2ccccc21	Xi reactivation 59 (no result: Ecoli rRNA inh)
CCOc1cccc2sc(N3CCN(C(=O)c4ccc5ncsc5c4)CC3)nc12	none
COc1ccc(CC(=O)NNS(=O)(=O)c2ccc([N+](=O)[O-])cc2)cc1OC	SR-BI DiI-HDL act 61
Cc1cccc(NC(=O)Nc2cc(C)on2)c1	PvdQ inh 39 (no result: Xi reactivation, Ecoli rRNA inh)
O=C1NC(=S)NC1=Cc1ccccc1O	none
CCC(C(=O)NC1CCCC1)n1c(-c2ccncc2)nc2ccccc21 (stereo unspecified)	none (no result: SR-BI DiI inh, dFosB act, Xi reactivation, SR-BI DiI-HDL act, PvdQ inh)
COc1ccc(C)cc1NC(=O)C1CCN(C(=O)C2CC(=O)N(c3ccc(C)cc3)C2)CC1 (stereo unspecified)	SR-BI DiI inh 89
CC(=O)Nc1sc(N)nc1-c1ccccc1	none
O=[N+]([O-])c1ccc(/C=N/NC2=NS(=O)(=O)c3ccccc32)cc1	none
CC(=O)c1ccc(N2CCN(C(=O)/C=C/c3ccc(S(=O)(=O)N4CCOCC4)cc3)CC2)cc1	none
O=C(NNC(=O)c1ccc(NC(=O)C2CC2)cc1)c1ccc(F)cc1	none
CC(C)(C)C(=O)OCOC(=O)[C@@H]1N2C(=O)[C@@H](N=CN3CCCCCC3)[C@H]2SC1(C)C	none (no result: Ecoli rRNA inh)
CCOc1ccc(-n2cnc3sc(C)c(C)c3c2=O)cc1	SR-BI DiI inh 71
Cc1ccc(S(=O)(=O)N2CCN(c3ccccc3)CC2)cc1	none
Cc1ccc(S(=O)(=O)N2C(=O)C(C)SC2=Nc2ccccc2)cc1 (stereo unspecified)	none (no result: Ecoli rRNA inh)
COc1cc(-c2cc(NC=O)c3ncc(-c4ccc(C(C)=O)cc4)n3c2)cc(OC)c1OC	none (no result: SR-BI DiI inh, dFosB act, SR-BI DiI-HDL act, PvdQ inh)
